The subject of assay [1] is A2780. Kind of assay: Cytotoxicity against human A2780 cells by MTT assay. In kind it is functional, cell-based.
Assay [2] is described as follows: Cytotoxicity against human A2780AD cells by MTT assay. In kind it is functional, cell-based. The note with it: A2780 ADR.
Assay [3] in a line: Resistance ratio of IC50 for human A2780AD cells to IC50 for human A2780 cells. It is filed as functional, A2780 ADR.
Assay [4] in a line: Cytotoxicity against human MCF7/R cells by MTT assay. It is filed as functional, cell-based. Conditions: MCF7R.
Assay [5] relates to HeLa. The experiment in a line: Cytotoxicity against human HeLa cells by MTT assay. It is filed as functional, cell-based. The method, boiled down: (§1)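 MTT assay run as a modified version of an earlier method. IC50 in nM is the mean ± SEM of three independent assays. Relative resistance is the IC50 in the resistant line (1A9 tubulin mutants, or βIII-transfected HeLa) divided by the IC50 in the parental line (1A9 or HeLa).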

For assay [6], the system named is HeLa. The experiment in a line: Cytotoxicity against human HeLa cells transfected with wild-type tubulin beta3 by MTT assay. It is filed as functional, cell-based. In short, it runs like this: as §1
Assay [7] relates to HeLa. Kind of assay: Resistance ratio of IC50 for human HeLa cells transfected with wild-type tubulin beta3 to IC50 for human HeLa cells. In kind it is functional. The method, boiled down: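 Relative resistance is the IC50 in HeLa cells transfected with wild-type βIII-tubulin divided by the IC50 in parental HeLa cells. Each IC50 (nM) is the mean ± SEM of three independent assays.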

Assay [8] concerns 1A9. Kind of assay: Cytotoxicity against human 1A9 cells by MTT assay. It is filed as functional, cell-based. The method, boiled down:
as §1

The nature of assay [9]: Cytotoxicity against human 1A9PTX10 cells by MTT assay. In kind it is functional, cell-based. Conditions: 1A9/ptx-10. In short, it runs like this: as §1
Assay [10] relates to 1A9. Kind of assay: Resistance ratio of IC50 for human 1A9PTX10 cells to IC50 for human 1A9 cells. It is filed as functional. The method, boiled down:
(§2)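 Relative resistance is the IC50 in the 1A9 tubulin-mutant line divided by the IC50 in parental 1A9 ovarian carcinoma cells. Each IC50 (nM) is the mean ± SEM of three independent assays.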

Assay [11] can be described thus: Cytotoxicity against human 1A9PTX22 cells by MTT assay. In kind it is functional, cell-based. Conditions: 1A9/ptx-22. The method, boiled down:
as §1

The test system of assay [12] is 1A9. The experiment in a line: Resistance ratio of IC50 for human 1A9PTX22 cells to IC50 for human 1A9 cells. It is filed as functional. In short, it runs like this: as §2
Assay [13] in a line: Cytotoxicity against human 1A9/A8 cells by MTT assay. It is filed as functional, cell-based. In short, it runs like this:
as §1

Assay [14] concerns 1A9. Kind of assay: Resistance ratio of IC50 for human 1A9/A8 cells to IC50 for human 1A9 cells. It is filed as functional.
The subject of assay [15] is A549. The experiment in a line: Effect on microtubule cytoskeleton in human A549 cells assessed as induction of micronuleated cells with short microtubules in cytoplasm at 60 to 120 nM after 24 hrs by immunofluorescence assay. It is filed as cell-based. In short, it runs like this:
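A549 cells were grown overnight on coverslips, then given DMSO vehicle or ligand (60 or 120 nM) for 24 h. Cells were permeabilized with Triton X-100 and fixed in 3.7% formaldehyde. Microtubules were stained with DM1A α-tubulin antibody and DNA with Hoechst 33342. Preparations were viewed by epifluorescence microscopy.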

In assay [16] the test system is A2780. The experiment in a line: Cell cycle arrest at G2/M phase in human A2780 cells at 30 nM after 20 hrs by flow cytometry. In kind it is functional, cell-based.
Assay [17] concerns A2780. The experiment in a line: Cell cycle arrest at G2/M phase in human A2780 cells at 60 nM after 20 hrs by flow cytometry. It is filed as functional, cell-based.
Assay [18] can be described thus: Cell cycle arrest at G2/M phase in human A2780AD cells at 30 nM after 20 hrs by flow cytometry. It is filed as functional, cell-based. Conditions: A2780 ADR.
The nature of assay [19]: Cell cycle arrest at G2/M phase in human A2780AD cells at 60 nM after 20 hrs by flow cytometry. In kind it is functional, cell-based. The note with it: A2780 ADR.
The test system of assay [20] is A549. Kind of assay: Cell cycle arrest at G2/M phase in human A549 cells at 30 nM after 20 hrs by flow cytometry. In kind it is functional, cell-based.
Assay [21] deals with A549. The experiment in a line: Cell cycle arrest at G2/M phase in human A549 cells at 60 nM after 20 hrs by flow cytometry. In kind it is functional, cell-based.
Assay [22] has as its target Tubulin (Bos taurus) (UniProt Q6B856+Q862L2+Q862F3). Kind of assay: Induction of calf brain tubulin polymerization assessed as tubulin concentration required to form microtubules by electron microscopy. The method, boiled down:
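Critical tubulin concentration found by centrifugation and quantification of the polymer formed. Polymers adsorbed onto formvar/carbon-coated copper grids, stained with 1% uranyl acetate, and viewed by electron microscopy at 100 kV.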

Assay [23] relates to microtubule (Bos taurus). Kind of assay: Binding affinity to microtubule (Bos taurus) after 30 mins at 26 degC by flutax-2 displacement method.
For assay [24], the system named is microtubule (Bos taurus). Kind of assay: Binding affinity to microtubule (Bos taurus) after 30 mins at 27 degC by flutax-2 displacement method.
The subject of assay [25] is microtubule (Bos taurus). The experiment in a line: Binding affinity to microtubule (Bos taurus) after 30 mins at 30 degC by flutax-2 displacement method.
Assay [26] deals with microtubule (Bos taurus). The experiment in a line: Binding affinity to microtubule (Bos taurus) after 30 mins at 32 degC by flutax-2 displacement method.
Assay [27] concerns microtubule (Bos taurus). The experiment in a line: Binding affinity to microtubule (Bos taurus) after 30 mins at 35 degC by flutax-2 displacement method.
The subject of assay [28] is microtubule (Bos taurus). Kind of assay: Binding affinity to microtubule (Bos taurus) after 30 mins at 37 degC by flutax-2 displacement method.
Assay [29] concerns microtubule (Bos taurus). The experiment in a line: Binding affinity to microtubule (Bos taurus) after 30 mins at 40 degC by flutax-2 displacement method.
Assay [30] relates to microtubule (Bos taurus). The experiment in a line: Binding affinity to microtubule (Bos taurus) after 30 mins at 42 degC by flutax-2 displacement method.
Assay [31] deals with A549. The experiment in a line: Effect on microtubule cytoskeleton in human A549 cells assessed as induction of MS bundles of microtubules near membrane and nucleus at 50 to 500 nM after 24 hrs by immunofluorescence assay. In kind it is cell-based. The method, boiled down: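 A549 cells grown overnight on 12 mm round coverslips, then exposed 24 h to DMSO vehicle or ligand at serial concentrations. Permeabilized with Triton X100, fixed in 3.7% formaldehyde. Microtubules stained with DM1A anti-α-tubulin monoclonal, DNA with Hoechst 33342. Viewed by epifluorescence microscopy and imaged with a cooled CCD camera.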

Assay [32] relates to MCF7. The experiment in a line: Cytotoxicity against human MCF7 cells by MTT assay. In kind it is functional, cell-based.

These results are taken from ChEMBL document CHEMBL3352049, “Taxanes with high potency inducing tubulin assembly overcome tumoural cell resistances” (Bioorg Med Chem, 2014).

SMILES strings stand for the structures. Active and inactive are the calls of the source. The calls are words filed in the database; no cut-off is given here.

For the molecule `CC(=O)O[C@@]12CO[C@@H]1C[C@H](O)[C@@]1(C)C(=O)[C@H](OC(=O)C3CC3)C3=C(C)[C@@H](OC(=O)[C@H](O)[C@H](C=C(C)C)NC(=O)OC(C)(C)C)C[C@@](O)([C@@H](OC(=O)c4ccccc4)[C@H]21)C3(C)C`, the IC50 amounted to 5.2 nM in assay [1]; 10.9 nM in assay [2]; 2.1 nM in assay [4]; 2.1 nM in [5]; 11.2 nM in [6]; 5 nM in [8]. Besides, the IC50 is 10.8 nM in assay [9], 7.9 nM in [11] and 12.2 nM in [13]. Also, the “Ratio IC50” value was determined as 2.1 in assay [3]; 5.3 in [7]; 2.2 in assay [10]; 1.6 in assay [12]; 2.4 in assay [14]. Moreover, the result in assay [15], in [16], in [17], in assay [18], in assay [19] and in assay [20] was Active. For the same molecule, the result in assay [21] was Active. The Activity in [22] was found to be 0.9 µM. For the same molecule, the Kb in [23] came to 12 ×10⁷ /M; in assay [24], 11 ×10⁷ /M; in [25], 10 ×10⁷ /M; in [26] it was 9 ×10⁷ /M; in assay [27], 8 ×10⁷ /M; in assay [28], 7 ×10⁷ /M. Further, the values for the Kb in assay [29] and in assay [30] were 7 ×10⁷ /M and 6 ×10⁷ /M, respectively.

As to `C/C=C(\C)C(=O)N[C@@H](c1ccccc1)[C@@H](O)C(=O)O[C@H]1C[C@@]2(O)[C@@H](OC(=O)c3cccc(N=[N+]=[N-])c3)[C@@H]3[C@]4(OC(C)=O)CO[C@@H]4C[C@H](OC(=O)CC)[C@@]3(C)C(=O)[C@H](O)C(=C1C)C2(C)C`, the IC50 is 14 nM in [2]; 3.2 nM in assay [5]; 10.2 nM in assay [6]; 2.3 nM in assay [8]; 11.6 nM in assay [9]; 1.9 nM in assay [11]. Further, the IC50 in assay [13] turned out to be 2 nM. The “Ratio IC50” value amounted to 5.2 in [3]; 3.2 in [7]; 5 in assay [10]; 0.83 in [12]; 0.9 in [14]. Further, the outcome in assay [15] was Active. Further, in assay [22], the Activity stood at 2.9 µM. Besides, the Kb in assay [23] came out at 124 ×10⁷ /M; in [25] it was 85 ×10⁷ /M; in assay [27], 87 ×10⁷ /M; in assay [29] it was 52 ×10⁷ /M.

With `CC(=O)O[C@@]12CO[C@@H]1C[C@H](O)[C@@]1(C)C(=O)[C@H](O)C3=C(C)[C@@H](OC(=O)[C@H](O)[C@@H](NC(=O)OC(C)(C)C)c4ccccc4)C[C@@](O)([C@@H](OC(=O)c4ccccc4)[C@H]21)C3(C)C` [DOCETAXEL], the IC50 in [2] turned out to be 290 nM. The Activity in assay [22] came out at 2.4 µM.

As to `CC(=O)O[C@H]1C(=O)[C@@]2(C)[C@H]([C@H](OC(=O)c3ccccc3)[C@]3(O)C[C@H](OC(=O)[C@H](O)[C@@H](NC(=O)c4ccccc4)c4ccccc4)C(C)=C1C3(C)C)[C@]1(OC(C)=O)CO[C@@H]1C[C@@H]2O` [PACLITAXEL], the IC50 in [1] stood at 0.4 nM; in assay [2] it was 1240 nM; in assay [5] it was 0.7 nM; in [8] it was 3.9 nM; in [9], 81.4 nM; in [11], 32.8 nM. In assay [13], this molecule registered an IC50 of 4.2 nM. Further, the outcome in assay [31] was Active. In [22], the Activity is 4.2 µM.

In the case of `CC(=O)O[C@H]1C(=O)[C@@]2(C)[C@H]([C@H](OC(=O)c3ccccc3)[C@]3(O)C[C@H](OC(=O)[C@H](O)[C@H](CC(C)C)NC(=O)OC(C)(C)C)C(C)=C1C3(C)C)[C@]1(OC(C)=O)CO[C@@H]1C[C@@H]2O`, the IC50 in assay [1] is 3.7 nM; in assay [2] it was 29.1 nM; in assay [32], 0.35 nM; in assay [4], 2.8 nM; in [5] it was 4.4 nM; in assay [6] it was 11.2 nM. The IC50 in assay [8] came to 2.4 nM; in [9], 1.75 nM; in [11], 4.95 nM; in assay [13], 11.5 nM. Moreover, the “Ratio IC50” value in assay [3] is listed as 7.9; in assay [7] it was 2.5; in assay [10], 0.7; in assay [12] it was 2; in assay [14] it was 4.7. For the same molecule, the result in [15], in [16], in [17], in assay [18], in [19] and in [20] was Active. The result in [21] was Active. Also, in assay [22], the Activity was 1.6 µM. For the same molecule, the Kb in assay [23] came to 3 ×10⁷ /M; in assay [24], 2.8 ×10⁷ /M; in assay [25], 2.7 ×10⁷ /M; in [26], 2.7 ×10⁷ /M; in [27] it was 2.4 ×10⁷ /M; in [28] it was 2.3 ×10⁷ /M. In addition, the Kb in assay [29] is 2.7 ×10⁷ /M; in assay [30], 2.5 ×10⁷ /M.

On to `CCC(=O)O[C@H]1C(=O)[C@@]2(C)[C@H]([C@H](OC(=O)c3cccc(N=[N+]=[N-])c3)[C@]3(O)C[C@H](OC(=O)[C@H](O)[C@@H](NC(=O)OC(C)(C)C)c4ccccc4)C(C)=C1C3(C)C)[C@]1(OC(C)=O)CO[C@@H]1C[C@@H]2O`, for which the IC50 in assay [1] came out at 7 nM; in assay [2] it was 9.1 nM; in assay [32], 1.9 nM; in [4], 153 nM; in assay [5] it was 9.2 nM; in [6] it was 16 nM. Further, the IC50 in [8] turned out to be 3.1 nM; in assay [9], 2.4 nM; in [11], 12 nM; in [13], 3.8 nM. Besides, the “Ratio IC50” value in assay [3] worked out at 1.3; in [7], 1.7; in assay [10], 0.4; in assay [14] it was 1.2. For the same molecule, the result in [15] was Active. Moreover, the Activity in assay [22] was determined as 3.6 µM. The Kb in [23] turned out to be 612 ×10⁷ /M; in assay [25], 748 ×10⁷ /M; in [27], 628 ×10⁷ /M; in [29], 355 ×10⁷ /M.
